Test results published in ChEMBL document CHEMBL1629636, “In vitro susceptibility of Borrelia spielmanii to antimicrobial agents commonly used for treatment of Lyme disease” (2009).
≈ marks a conversion by molar mass, not a printed value.

Experiments:
[1] = Antimicrobial activity against Borrelia burgdorferi B31 after 72 hrs by colorimetric assay; format: functional; conditions: Borreliella burgdorferi
Outline: (§1)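 Tested in microtiter trays preloaded with lyophilized antibiotics; clinical isolates were low-passage (10 to 20 passages). MIC was read by colorimetric assay after 72 h. MBC was defined as 100% killing in liquid medium at 72 h: aliquots from vials showing no growth were diluted 1:1,000 in BSK and checked for regrowth after 3 weeks of subculture. Values are medians of three independent experiments on separate days.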

[2] = tested on: Staphylococcus aureus; test: Antimicrobial activity against Staphylococcus aureus ATCC 29213 after 72 hrs by colorimetric assay; format: functional; conditions: ATCC 29213, 72 h
Outline: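 Quality-control MIC followed the CLSI method with two changes: BSK medium was used, and the antibiotic-medium preparation was preincubated for 48 h before testing. Tests were run on three different days, and the MIC reported is the median of the three.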

[3] = tested on: Borrelia garinii; test: Antimicrobial activity against Borrelia garinii isolate G1 after 72 hrs by colorimetric assay; format: functional; conditions: Borreliella garinii, isolate G1, 72 h; outline: as §1
[4] = tested on: Borrelia spielmanii; test: Antimicrobial activity against Borrelia spielmanii isolate PJes after 72 hrs by colorimetric assay; format: functional; conditions: Borreliella spielmanii; outline: as §1
[5] = tested on: Borrelia afzelii; test: Antimicrobial activity against Borrelia afzelii isolate G1039 after 72 hrs by colorimetric assay; format: functional; conditions: Borreliella afzelii, isolate G1039, 72 h; outline: as §1
[6] = Antimicrobial activity against Borrelia spielmanii A14S after 72 hrs by colorimetric assay; format: functional; conditions: Borreliella spielmanii
Outline: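 Low-passage isolates (10 to 20 passages) grown in BSK medium were tested in microtiter trays precoated with lyophilized antimicrobials. MIC was read colorimetrically after 72 h. Independent experiments were run on three different days, and the MIC reported is the median of the three.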

[7] = tested on: Borrelia spielmanii; test: Antimicrobial activity against Borrelia spielmanii isolate PSig2 after 72 hrs by colorimetric assay; format: functional; conditions: Borreliella spielmanii, isolate PSig2, 72 h; outline: as §1
[8] = tested on: Borrelia spielmanii; test: Antimicrobial activity against Borrelia spielmanii isolate PAnz after 72 hrs by colorimetric assay; format: functional; conditions: Borreliella spielmanii; outline: as §1
[9] = tested on: Borrelia afzelii; test: Antimicrobial activity against Borrelia afzelii isolate G600 after 72 hrs by colorimetric assay; format: functional; conditions: Borreliella afzelii, isolate G600, 72 h; outline: as §1
[10] = tested on: Borrelia spielmanii; test: Antimicrobial activity against Borrelia spielmanii isolate PHap after 72 hrs by colorimetric assay; format: functional; conditions: Borreliella spielmanii; outline: as §1
[11] = tested on: Borrelia spielmanii; test: Antimicrobial activity against Borrelia spielmanii isolate PC-Eq17 after 72 hrs by colorimetric assay; format: functional; conditions: Borreliella spielmanii, isolate PC-Eq17, 72 h; outline: as §1
[12] = tested on: Borrelia afzelii; test: Antimicrobial activity against Borrelia afzelii isolate FEM1 after 72 hrs by colorimetric assay; format: functional; conditions: Borreliella afzelii, isolate FEM1, 72 h; outline: as §1
[13] = tested on: Borrelia spielmanii; test: Antimicrobial activity against Borrelia spielmanii isolate PMew after 72 hrs by colorimetric assay; format: functional; conditions: Borreliella spielmanii; outline: as §1
[14] = tested on: Borrelia spielmanii; test: Antimicrobial activity against Borrelia spielmanii isolate TIsar3 after 72 hrs by colorimetric assay; format: functional; conditions: Borreliella spielmanii, isolate TIsar3, 72 h; outline: as §1
[15] = tested on: Borrelia spielmanii; test: Antimicrobial activity against Borrelia spielmanii isolate TIsar2 after 72 hrs by colorimetric assay; format: functional; conditions: Borreliella spielmanii, isolate TIsar2, 72 h; outline: as §1
[16] = tested on: Borrelia garinii; test: Antimicrobial activity against Borrelia garinii isolate PSth after 72 hrs by colorimetric assay; format: functional; conditions: Borreliella garinii; outline: as §1
[17] = tested on: Borrelia; test: Antimicrobial activity against Borrelia clinical isolate after 72 hrs by colorimetric assay; format: functional; conditions: for MIC90: Borrelia, 72 h; outline: as §1
[18] = tested on: Borrelia garinii; test: Antimicrobial activity against Borrelia garinii isolate M2094 after 72 hrs by colorimetric assay; format: functional; conditions: Borreliella garinii, isolate M2094, 72 h; outline: as §1
[19] = tested on: Borrelia burgdorferi; test: Antimicrobial activity against Borrelia burgdorferi isolate LW2 after 72 hrs by colorimetric assay; format: functional; conditions: Borreliella burgdorferi, isolate LW2, 72 h; outline: as §1
[20] = tested on: Borrelia spielmanii; test: Antimicrobial activity against Borrelia spielmanii isolate PMai after 72 hrs by colorimetric assay; format: functional; conditions: Borreliella spielmanii; outline: as §1
[21] = tested on: Borrelia spielmanii; test: Antimicrobial activity against Borrelia spielmanii isolate PC-Eq17 after 120 hrs by colorimetric assay; format: functional; conditions: Borreliella spielmanii, isolate PC-Eq17, 120 h
[22] = tested on: Borrelia spielmanii; test: Antimicrobial activity against Borrelia spielmanii isolate PC-Eq17 assessed as reduction in bacterial count at 2 ug/ml after 72 hrs; format: functional, Borreliella spielmanii; set-up: scale not given: the % may be the effect or the level left
Outline: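 Time-kill assay: the isolate was exposed to ceftriaxone for up to 120 h. Growth was followed by conventional counts of morphologically intact motile cells and compared with a drug-free growth control. Values are means of two independent experiments run on different days.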

In the case of CC1(C)S[C@@H]2[C@H](NC(=O)[C@H](N)c3ccc(O)cc3)C(=O)N2[C@H]1C(=O)O [AMOXICILLIN], the MBC [1] is reported as 16 µg/mL (≈ 43.8 µM), the MIC [1] is reported as 0.5 µg/mL (≈ 1.37 µM) and the MIC [2] is reported as 2 µg/mL (≈ 5.47 µM). It also gave an MBC [3] of 16 µg/mL (≈ 43.8 µM), an MIC [3] of no more than 0.125 µg/mL and an MBC [4] of 16 µg/mL (≈ 43.8 µM). For the same molecule, the MIC [4] was 0.25 µg/mL (≈ 0.684 µM), the MBC [5] was 8 µg/mL (≈ 21.9 µM) and the MIC [5] was 0.5 µg/mL (≈ 1.37 µM). It also gave an MBC [6] of 16 µg/mL (≈ 43.8 µM), an MIC [6] of 0.25 µg/mL (≈ 0.684 µM) and an MBC [7] of 16 µg/mL (≈ 43.8 µM). The MIC [7] was 0.5 µg/mL (≈ 1.37 µM), the MBC [8] was 16 µg/mL (≈ 43.8 µM) and the MIC [8] was 0.25 µg/mL (≈ 0.684 µM). It also gave an MBC [9] of 4 µg/mL (≈ 10.9 µM), an MIC [9] of 1 µg/mL (≈ 2.74 µM) and an MBC [10] greater than 16 µg/mL. The MIC [10] was 2 µg/mL (≈ 5.47 µM), the MBC [11] was greater than 16 µg/mL and the MIC [11] was 0.5 µg/mL (≈ 1.37 µM). For the same molecule, the MBC [12] was 4 µg/mL (≈ 10.9 µM), the MIC [12] was 4 µg/mL (≈ 10.9 µM) and the MBC [13] was greater than 16 µg/mL. The MIC [13] was 1 µg/mL (≈ 2.74 µM), the MBC [14] was 4 µg/mL (≈ 10.9 µM) and the MIC [14] was 2 µg/mL (≈ 5.47 µM). The MBC [15] was 16 µg/mL (≈ 43.8 µM), the MIC [15] was no more than 0.125 µg/mL and the MBC [16] was 8 µg/mL (≈ 21.9 µM). For the same molecule, the MIC [16] was 0.125 µg/mL (≈ 0.342 µM), the MBC90 [17] was greater than 16 µg/mL and the MIC90 [17] was 2 µg/mL (≈ 5.47 µM). The MBC [18] was 16 µg/mL (≈ 43.8 µM), the MIC [18] was 0.25 µg/mL (≈ 0.684 µM) and the MBC [19] was 4 µg/mL (≈ 10.9 µM). For the same molecule, the MIC [19] was 1 µg/mL (≈ 2.74 µM), the MBC [20] was 8 µg/mL (≈ 21.9 µM) and the MIC [20] was 2 µg/mL (≈ 5.47 µM).

CO/N=C(\C(=O)N[C@@H]1C(=O)N2C(C(=O)O)=C(CSc3nc(=O)c(O)nn3C)CS[C@H]12)c1csc(N)n1 [CEFTRIAXONE] gave an MBC [1] of 2 µg/mL (≈ 3.61 µM), an MIC [1] of 0.0312 µg/mL (≈ 0.0563 µM) and an MIC [2] of 4 µg/mL (≈ 7.21 µM). The MBC [3] was 2 µg/mL (≈ 3.61 µM), the MIC [3] was 0.0312 µg/mL (≈ 0.0563 µM) and the MBC [21] was 2 µg/mL (≈ 3.61 µM). For the same molecule, the MBC [4] was 2 µg/mL (≈ 3.61 µM), the MIC [4] was 0.0312 µg/mL (≈ 0.0563 µM) and the MBC [5] was 0.5 µg/mL (≈ 0.902 µM). It also gave an MIC [5] of 0.0312 µg/mL (≈ 0.0563 µM), an MBC [6] of 0.5 µg/mL (≈ 0.902 µM) and an MIC [6] of 0.0312 µg/mL (≈ 0.0563 µM). It also gave an MBC [7] of 1 µg/mL (≈ 1.8 µM), an MIC [7] of 0.0312 µg/mL (≈ 0.0563 µM) and an MBC [8] of 1 µg/mL (≈ 1.8 µM). The MIC [8] was 0.0156 µg/mL (≈ 0.0281 µM), the MBC [9] was 0.5 µg/mL (≈ 0.902 µM) and the MIC [9] was 0.0625 µg/mL (≈ 0.113 µM). It also gave an MBC [10] of 2 µg/mL (≈ 3.61 µM), an MIC [10] of 0.0625 µg/mL (≈ 0.113 µM) and an MBC [11] of 2 µg/mL (≈ 3.61 µM). The MIC [11] was 0.0312 µg/mL (≈ 0.0563 µM), the MBC [12] was 2 µg/mL (≈ 3.61 µM) and the MIC [12] was 0.0625 µg/mL (≈ 0.113 µM). For the same molecule, the Activity [22] was 99.9%, the MBC [13] was 4 µg/mL (≈ 7.21 µM) and the MIC [13] was 0.125 µg/mL (≈ 0.225 µM). For the same molecule, the MBC [14] was 0.5 µg/mL (≈ 0.902 µM), the MIC [14] was 0.0625 µg/mL (≈ 0.113 µM) and the MBC [15] was 0.5 µg/mL (≈ 0.902 µM). The MIC [15] was 0.0156 µg/mL (≈ 0.0281 µM), the MBC [16] was 2 µg/mL (≈ 3.61 µM) and the MIC [16] was 0.0312 µg/mL (≈ 0.0563 µM). The MBC90 [17] was 4 µg/mL (≈ 7.21 µM), the MIC90 [17] was 0.0625 µg/mL (≈ 0.113 µM) and the MBC [18] was 2 µg/mL (≈ 3.61 µM). It also gave an MIC [18] of 0.0312 µg/mL (≈ 0.0563 µM), an MBC [19] of 4 µg/mL (≈ 7.21 µM) and an MIC [19] of 0.0312 µg/mL (≈ 0.0563 µM). For the same molecule, the MBC [20] was 4 µg/mL (≈ 7.21 µM) and the MIC [20] was 0.0625 µg/mL (≈ 0.113 µM).

Molecule CO/N=C(\C(=O)N[C@@H]1C(=O)N2C(C(=O)O)=C(COC(N)=O)CS[C@H]12)c1ccco1 [CEFUROXIME] has an MBC [1] greater than 8 µg/mL, an MIC [1] of 0.125 µg/mL (≈ 0.295 µM) and an MIC [2] of 2 µg/mL (≈ 4.71 µM). For the same molecule, the MBC [3] was greater than 8 µg/mL, the MIC [3] was 0.125 µg/mL (≈ 0.295 µM) and the MBC [4] was 8 µg/mL (≈ 18.9 µM). For the same molecule, the MIC [4] was 0.125 µg/mL (≈ 0.295 µM), the MBC [5] was 8 µg/mL (≈ 18.9 µM) and the MIC [5] was 0.125 µg/mL (≈ 0.295 µM). The MBC [6] was 8 µg/mL (≈ 18.9 µM), the MIC [6] was 0.125 µg/mL (≈ 0.295 µM) and the MBC [7] was 8 µg/mL (≈ 18.9 µM). For the same molecule, the MIC [7] was 0.125 µg/mL (≈ 0.295 µM), the MBC [8] was greater than 8 µg/mL and the MIC [8] was 0.125 µg/mL (≈ 0.295 µM). It also gave an MBC [9] of 4 µg/mL (≈ 9.43 µM), an MIC [9] of 0.25 µg/mL (≈ 0.589 µM) and an MBC [10] greater than 8 µg/mL. The MIC [10] was 0.25 µg/mL (≈ 0.589 µM), the MBC [11] was greater than 8 µg/mL and the MIC [11] was 0.125 µg/mL (≈ 0.295 µM). It also gave an MBC [12] greater than 8 µg/mL, an MIC [12] of 0.5 µg/mL (≈ 1.18 µM) and an MBC [13] greater than 8 µg/mL. The MIC [13] was 0.125 µg/mL (≈ 0.295 µM), the MBC [14] was 4 µg/mL (≈ 9.43 µM) and the MIC [14] was 0.5 µg/mL (≈ 1.18 µM). For the same molecule, the MBC [15] was 2 µg/mL (≈ 4.71 µM), the MIC [15] was 0.125 µg/mL (≈ 0.295 µM) and the MBC [16] was greater than 8 µg/mL. It also gave an MIC [16] of 0.125 µg/mL (≈ 0.295 µM), an MBC90 [17] greater than 8 µg/mL and an MIC90 [17] of 0.25 µg/mL (≈ 0.589 µM). It also gave an MBC [18] greater than 8 µg/mL, an MIC [18] of 0.125 µg/mL (≈ 0.295 µM) and an MBC [19] of 8 µg/mL (≈ 18.9 µM). It also gave an MIC [19] of 0.125 µg/mL (≈ 0.295 µM), an MBC [20] of 8 µg/mL (≈ 18.9 µM) and an MIC [20] of 0.125 µg/mL (≈ 0.295 µM).
